Sampled rows, rich in hits. Any-hit rate of the full collection: about 2.3%.
OXTR ag – activates the human oxytocin receptor; hit rate 0.32% among 320,000; P30559; CHO-OTR cells, Fluo-8 calcium fluorescence; normalized: DMSO 0%, oxytocin 100%; AID 2435; activation, % at 3 µM;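 active means activation above the mean of all tested compounds plus 3 SD, cutoff set per screening run, cut at about 20% in these data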;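 further: peak over basal fluorescence ratio from a 100 s FLIPR kinetic read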
Target sequence (P30559 whole entry, looked up): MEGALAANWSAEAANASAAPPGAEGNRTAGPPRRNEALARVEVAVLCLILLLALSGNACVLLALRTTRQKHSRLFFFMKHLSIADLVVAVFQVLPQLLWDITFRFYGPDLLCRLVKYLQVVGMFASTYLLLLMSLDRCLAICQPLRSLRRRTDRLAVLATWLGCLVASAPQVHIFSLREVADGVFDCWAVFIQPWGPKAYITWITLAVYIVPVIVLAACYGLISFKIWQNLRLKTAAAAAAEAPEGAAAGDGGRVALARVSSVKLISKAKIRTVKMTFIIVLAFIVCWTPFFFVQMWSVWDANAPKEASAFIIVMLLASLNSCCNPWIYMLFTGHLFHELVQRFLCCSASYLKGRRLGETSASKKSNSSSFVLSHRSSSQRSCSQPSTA
V1R ag counter – counter-screen for oxytocin receptor agonists: human V1a receptor agonists | CHO-V1R cells, Fluo-8 calcium fluorescence, agonist mode; 0% DMSO, 100% 3 nM vasopressin | P37288 | activation, % at 3 µM | hit rate 0.25% among 320,000;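 active means activation above the mean activation of all tested compounds plus 3 SD, per screening run, cut at about 20% in these data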;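 further: signal is peak over basal fluorescence ratio across a 100 second FLIPR read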
OXTR potentiate – human OXTR potentiation; P30559; CHO-OTR cells, Fluo-8 calcium fluorescence, potentiator mode; 0% = oxytocin EC15, 100% = EC100; activation, % at 3 µM; hit rate 0.061% among 320,000; AID 2445;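 active means activation above that plate's cutoff, the mean activation of tested compounds plus 3 SD, cut at about 6.6% in these data, passing the limit was not always enough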;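 further: 100% uses oxytocin at 75 nM as the full agonist control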
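test system = CHO-OTR cells, human receptor | compound = single-point 3.0 µM | schedule = 6 min compound pre-incubation at room temperature, 100 s kinetic read | signal = Fluo-8 no-wash calcium dye fluorescence, excitation 470-495 nm, emission 515-575 nm | repeats = single well per compound, singlicate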
TAAR1 ag – agonists of human TAAR1; Q96RJ0; CHO RD-HGA16 TAAR1, Fluo-8 calcium fluorescence; vehicle wells 0%, saturating PEA agonist 100%; activation, % at 3 µM; hit rate 0.99% among 360,000; AID 624467;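 active means activation above the mean activation of all test compounds in the run plus 3 SD, cut at about 38% in these data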
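Repeats: no replicates (n 1) | Material: CHO-derived RD-HGA16 cells with stable Gα16 and human TAAR1 | Technique: Kinetic Fluo-8 calcium fluorescence | Schedule: 17-24 h seeding, 75 min 37 °C dye, 30 min RT | Evaluation: % activation from peak over basal fluorescence ratio, DMSO-to-PEA scaled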
TAAR1 antag – human TAAR1 antagonism; hit rate 1.5% among 360,000; Q96RJ0; inhibition, % at 3 µM; CHO RD-HGA16 TAAR1, Fluo-8 calcium fluorescence, antagonist;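 active means inhibition above a per-plate cutoff, the mean inhibition of test compounds on that plate plus 3 SD, cut at about 49% in these data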;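 further: 0% = DMSO plus EC80 beta-PEA response and 100% = DMSO alone without agonist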
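System: RD-HGA16 CHO cells with stable hTAAR1 and Gα16 | Probe or stimulus: EC80 β-phenethylamine stimulus | Dosing: 3 µM, single point | Times: Dye loading 75 min at 37 °C, then 30 min room temperature | Measured by: Fluo-8 calcium-sensitive fluorescence | Read-out basis: % inhibition of agonist calcium response | Replicates: n of 1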
nonsel antag count – counter-screen for TAAR1 antagonists: nonselective antagonists | shares compounds with TAAR1 antag | counterscreen cell line, calcium fluorescence, antagonist mode | inhibition, % at 3 µM | hit rate 77% among 2,400 | AID 651780; in the data active means inhibition above about 22%;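 further: CHO-Ga16 host cells stimulated with ATP at an EC80 level; 0% = agonist EC80 plus vehicle and 100% = vehicle without agonist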
TAAR1 antag conf – human TAAR1 antagonism, confirmed; shares compounds with TAAR1 antag; TAAR1-expressing cells, fluorescence antagonist read-out; inhibition, % at 3 µM; hit rate 40% among 2,400; in the data active means inhibition above about 49%;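 further: CHO-Ga16 host cells challenged with agonist PEA near its EC80; 0% = agonist at EC80 plus vehicle and 100% = vehicle with no agonist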
Ga16 nonsel ag – nonselective Ga16 agonism, counter-screen; Ga16-expressing cells, calcium fluorescence, agonist counterscreen; hit rate 18% among 2,400; activation, % at 3 µM; AID 651953; shares compounds with TAAR1 antag; in the data active means activation above about 12%;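 further: 0% = vehicle wells and 100% = saturating stimulus response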
TAAR1 ag counter – activates human TAAR1 in antagonist counter-screen; shares compounds with TAAR1 antag; hTAAR1 cell line, fluorescence activation, agonist mode; activation, % at 3 µM; hit rate 2% among 2,400; AID 651955; in the data active means activation above about 37%;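 further: CHO cells stably expressing TAAR1 with calcium dye readout; 0% = DMSO vehicle and 100% = full agonist response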
Starred values were filed as active, the others as inactive; / = no result given.

SMILES	OXTR ag	V1R ag counter	OXTR potentiate	TAAR1 ag	TAAR1 antag	nonsel antag count	TAAR1 antag conf	Ga16 nonsel ag	TAAR1 ag counter
CN(Cc1ccc(F)cc1)C(=O)C(Cc1ccccc1)NC(=O)c1ccccc1 (centres undefined)	-2	0	-6	9	67*	27*	55*	9	7
CC(C)(C)NC(=O)CSc1nc2ccc(NC(=O)CSc3nnnn3Cc3ccccc3)cc2s1	3	8	-19	15	49*	36*	26	10	5
NC(=O)c1nsc(C(=O)N(c2ccccc2)C(C(=O)NC2CCCC2)c2ccncc2)c1N (centres undefined)	-1	-1	-5	0	-24	/	/	/	/
Cc1c(C(=O)NCCCN2CCCC2=O)oc2ccc(S(=O)(=O)N3CCOCC3)cc12	0	1	1	12	-12	/	/	/	/
COc1ccc(-n2nc(C(=O)NCC(=O)NCC3COc4ccccc4O3)c3ccccc3c2=O)cc1OC (centres undefined)	2	-1	-5	13	58*	27*	49*	7	5
COc1ccccc1N(C)S(=O)(=O)c1ccc(C(=O)OCC(=O)NCc2cccs2)cc1	1	3	-6	15	83*	38*	62*	10	13
O=C(COc1cccc2cccnc12)N/N=C/c1cccn1-c1ccc(F)cc1	-3	-3	-13	18	53*	25*	48	7	4
Cc1nnc(NC(=O)CSc2nnc3c(n2)[nH]c2ccc(Br)cc23)s1	1	2	-9	3	6	/	/	/	/
CCC(=O)c1ccc(OCC(O)Cn2nc(C)c(Br)c2C)cc1 (centres undefined)	2	0	-6	3	-20	/	/	/	/
COc1cc(-c2nc(C(=O)NCC3CCCO3)cc3c2[nH]c2ccccc23)cc(OC)c1OC (centres undefined)	0	0	-5	6	61*	28*	40	6	4
CC1=NOC(=O)/C1=C/c1ccc(-c2ccc(Cl)cc2)o1	6	2	-11	/	/	/	/	/	/
Cc1cc(C)nc(/N=C(\N)Nc2ccc(S(=O)(=O)Nc3nc(C)cc(C)n3)cc2)n1	1	0	-1	/	/	/	/	/	/
CC(C)OCCCNC(=O)c1cc(-c2cccs2)nc2ccccc12	-1	6	-4	17	57*	31*	49	7	11
COc1ccc(CN(C(=O)CSc2nnc(-c3ccc(F)cc3)o2)c2ccc(F)cc2)cc1	2	3	-11	0	-34	/	/	/	/
CC(C)(C)NC(=O)COC(=O)c1ccc(NC(=O)CC#N)cc1	1	1	-5	7	-3	/	/	/	/
CC12CCC(=O)N1C(C(=O)Nc1nc3ccc(F)cc3s1)CS2 (centres undefined)	0	0	-5	31	-3	/	/	/	/
N#C/C(=C\c1ccc(-c2ccc(C(=O)O)cc2)o1)C(=O)Nc1ccc(F)cc1	3	0	-13	22	70*	33*	45	17*	20
O=C(COC(=O)c1cc(-c2cccc(Br)c2)nc2ccccc12)NCC1CCCO1 (centres undefined)	0	1	-14	6	35	/	/	/	/
CCc1nc(SCC(=O)NCCc2ccccc2)n[nH]1	0	0	1	33	75*	-2	70*	0	49*
COc1ccc(C(=O)NC2CC2)cc1OC1CCN(C(C)CSC)CC1 (centres undefined)	0	1	-8	3	-8	/	/	/	/
CC(=O)Nc1ccc(CN(C)c2c(C)nc3ccc(C(=O)N4CCN(c5ccccc5)CC4)cn23)cc1	/	/	/	11	13	/	/	/	/
CCOC(=O)c1cc2c(N)c(C(=O)c3cc(C#N)c(SC)nc3C)sc2nc1C	1	1	-5	5	68*	31*	42	4	1
CCN(CC)S(=O)(=O)c1ccc(Cl)c(NC(=O)COC(=O)c2ccc([N+](=O)[O-])o2)c1	1	2	-2	1	-37	/	/	/	/
COc1cc(SC)ccc1C(=O)Nc1ccccc1C#N	-2	-1	-3	25	50*	9	16	0	0
CN(CCOc1ccc(Cl)cc1)C(=O)c1cc(-c2ccco2)nc2ccccc12	-1	3	-5	15	74*	40*	59*	9	9
SMILES	OXTR ag	V1R ag counter	OXTR potentiate	TAAR1 ag	TAAR1 antag	nonsel antag count	TAAR1 antag conf	Ga16 nonsel ag	TAAR1 ag counter
COc1ccc(/C=N/NC(=O)c2cccnc2)cc1COc1ccc([N+](=O)[O-])c(C)c1	3	6	-15	16	64*	38*	53*	12*	11
COc1ccc2[nH]c(=O)c(CN(CC3CCCO3)S(=O)(=O)c3ccccc3F)cc2c1 (centres undefined)	4	10	-9	23	63*	26*	43	10	17
O=C(c1ccc(CS(=O)Cc2cccc(Cl)c2)o1)N1CCN(c2ccc(F)cc2)CC1 (centres undefined)	/	/	/	6	0	/	/	/	/
CCOC(=O)c1cnc2ccc(C)cc2c1Nc1ccc(N2CCOCC2)cc1	-1	-1	-6	10	61*	30*	58*	13*	19
C[C@H]1CN([C@@H](C)CO)C(=O)c2c(c3ccccc3n2C)-c2ccccc2CO[C@H]1CN(C)C(=O)Nc1cccc(F)c1	/	/	/	29	47	/	/	/	/
Cc1nn(C)cc1CN(C)C(=O)c1cc(-c2ccccc2)nc2ccc(Br)cc12	-2	0	-6	17	65*	37*	54*	8	8
CCOc1ccc(CN(C)C(=O)[C@H](Cc2ccccc2)NC(=O)OCc2ccccc2)cc1OC	3	5	-11	12	62*	30*	55*	9	8
COc1ccc(-c2nc3cnccn3c2NCc2ccccc2)cc1SC1CCCCC1	-1	0	1	/	/	/	/	/	/
O=C1N[C@@H](c2ccccc2)COC(=O)[C@H](Cc2ccc(F)cc2)C/C=C\C[C@H]1CC(=O)N(CCO)Cc1ccccc1	/	/	/	6	18	/	/	/	/
c1ccc2c(-c3cc(NCc4ccncc4)n4nccc4n3)cccc2c1	/	/	/	1	-1	/	/	/	/
CC1(c2nnc(-c3ccccc3)o2)CC(c2c(Cl)cccc2Cl)=NO1 (centres undefined)	-2	-1	6	21	70*	23*	53*	6	7

Screening results from PubChem.
